Assay results pooled from the literature.
Compare with care: the assays were run in different laboratories. pKi: −log10 of the molar value.
Effect on: enzyme activity
CYP2C8: Cytochrome P450 2C8 (CYP2C8, Homo sapiens, UniProt P10632)
CYP2C9: Cytochrome P450 2C9 (CYP2C9, Homo sapiens, UniProt P11712)

| target | test | test system | setting | quantity | value | Compound |
| --- | --- | --- | --- | --- | --- | --- |
| CYP2C8 | inhibitor | – | – | kinact | 0.000588 s⁻¹ | CCc1nc2c(C)cc(N3CCN(CC(=O)N4CC(O)C4)CC3)cn2c1N(C)c1nc(-c2ccc(F)cc2)c(C#N)s1 |
| CYP2C8 | substrate | – | – | Km | 2.6 µM | CON=C(N)c1ccc(-c2ccc(-c3ccc(C(N)=NOC)cc3)o2)cc1 |
| CYP2C9 | inhibitor, luciferase | – | 10 µM | inhibition | -17.1% | Nc1nc(N)c2nc(C(=O)NCc3cccc(C(F)(F)F)c3)cnc2n1 |
| CYP2C9 | inhibitor | human, liver microsomes | 40 µM | inhibition | 7% | Cc1nc2c([nH]1)c(=O)n(C)c(=O)n2Cc1ccco1 |
| CYP2C8 | inhibitor, mass spectrometry | human, liver microsomes | – | IC50 | > 90 µg/mL | CC1(CO)C(O[C@@H]2O[C@H](C(=O)O)[C@@H](O)[C@H](O)[C@H]2O)CC[C@@]2(C)C1CC[C@]1(C)C2CC=C2[C@H]3CC(C)(C)[C@H](O)[C@@H](O)[C@]3(CO)[C@H](O)C[C@]21C (stereo partly drawn) |
| CYP2C9 | inhibitor, luciferase | – | 10 µM | inhibition | -2.93% | CCN(Cc1cnc2nc(N)nc(N)c2n1)c1ccc(C(=O)N2CCC(C(=O)OC)CC2)cc1 |
| CYP2C8 | inhibitor | human, liver microsomes | 200 µM, 20 min | inhibition | 17% | CCc1cc(/C(C)=N/OCc2ccc(C3CCCCC3)c(C(F)(F)F)c2)ccc1CN1CC(C(=O)O)C1 |
| CYP2C8 | inhibitor | human, liver microsomes | 2 µM, pH 7.4 | inhibition | 59.1% | O=C(Nc1c2c(cc3c1CCC3)CCC2)NS(=O)(=O)/C=C/c1nccs1 |
| CYP2C8 | inhibitor | human, liver microsomes | – | pKi | 5.15 | Cc1cccc(F)c1N1CCC(N2Cc3cn(CC(C)(F)F)nc3N(Cc3ccccc3C(F)(F)F)C2=O)CC1 |
